Measured values from ChEMBL document CHEMBL1130101, “A virtual screening approach applied to the search for trypanothione reductase inhibitors” (J Med Chem, 1997).

Legend:
[1] = molecular target: Trypanothione reductase (Trypanosoma cruzi) (UniProt P28593); assay: Natural log of the value in (uM) of inhibition constant was tested against Trypanothione Reductase
[2] = molecular target: Trypanothione reductase (Trypanosoma cruzi) (UniProt P28593); assay: Percent Inhibition of trypanothione reductase activity at 28.5 uM concentration
Summary of the method: (§1)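 TR-catalysed reduction of trypanothione disulfide; the reaction rate was measured without inhibitor (r0) and with inhibitor (rinh). Percent inhibition = (r0 − rinh)/r0 × 100. Measured percentages carry an error of about 10%.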

[3] = molecular target: Trypanothione reductase (Trypanosoma cruzi) (UniProt P28593); assay: Percent Inhibition of trypanothione reductase activity at 5.7 uM concentration; summary of the method: as §1
[4] = molecular target: Trypanothione reductase (Trypanosoma cruzi) (UniProt P28593); assay: Percent Inhibition of trypanothione reductase activity at 57 uM concentration; summary of the method: as §1

Chain of Trypanothione reductase (Trypanosoma cruzi) (P28593 whole entry, looked up): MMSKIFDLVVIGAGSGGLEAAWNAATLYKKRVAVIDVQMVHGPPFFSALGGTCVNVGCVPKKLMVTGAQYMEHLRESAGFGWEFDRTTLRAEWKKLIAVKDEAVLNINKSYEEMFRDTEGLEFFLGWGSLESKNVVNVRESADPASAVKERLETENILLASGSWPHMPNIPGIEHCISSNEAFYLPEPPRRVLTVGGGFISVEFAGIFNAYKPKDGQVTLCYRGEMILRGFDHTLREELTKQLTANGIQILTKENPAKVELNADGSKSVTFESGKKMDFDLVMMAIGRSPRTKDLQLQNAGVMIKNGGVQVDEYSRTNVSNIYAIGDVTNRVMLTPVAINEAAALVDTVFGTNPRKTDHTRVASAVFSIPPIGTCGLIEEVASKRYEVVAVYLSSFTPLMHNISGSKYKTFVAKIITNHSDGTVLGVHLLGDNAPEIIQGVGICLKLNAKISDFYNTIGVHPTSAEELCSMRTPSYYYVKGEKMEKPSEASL

Structure (SMILES)	Natural log of inhibition constant (Ki in uM) [1]	inhibition [2]	inhibition [3]	inhibition [4]
Clc1ccc(Sc2ccccc2)c(NCCCN2CCCCC2)c1	3.95			
COc1ccc(/C=C/C(=O)NCCCNCCCCN)cc1	5.6			
CN1CCN(CCNc2ccccc2Sc2ccc(Cl)cc2)CC1	4.38			
CNCCC=C1c2ccccc2CCc2ccccc21		0%	0%	25%
COc1ccc(/C=C/C(=O)N2CCCN(CCCCN)C2)cc1	5.01			
O=C(/C=C/c1ccc(O)c(O)c1)NCCCNCCCCNCCCNC(=O)/C=C/c1ccc(O)c(O)c1	2.77			
Clc1ccc(Sc2ccc(Cl)cc2NCCCN2CCCCC2)cc1	4.09			
NCc1ccccc1Sc1ccccc1CO		0%	0%	31%
CCN(CC)CCCNc1cc(Cl)ccc1Sc1ccccc1	3.74			
CN(C)CCNc1ccccc1Sc1ccc(Cl)cc1	4.38			
C[C@@H]1CN(CCCn2c3ccccc3c3ccccc32)C[C@H](C)N1		15%	10%	23%
Clc1ccc(Sc2ccccc2NCCN2CCCC2)cc1	5.08			
Clc1ccc(Sc2ccc(Cl)cc2NCCN2CCCCC2)cc1	6.9			
CN1CCN(CCCNc2cc(Cl)ccc2Sc2ccc(Cl)cc2)CC1	4.04			
CC(=O)c1ccc(Sc2ccc(Cl)cc2NCCCN2CCN(C)CC2)cc1	2.94			
CN(C)CCNc1cc(Cl)ccc1Sc1ccc(Cl)cc1	3.91			
Cc1cccc(C)c1OCC(O)CN1CCNCC1 (stereo not drawn)		0%	0%	7%
Clc1ccc(Sc2ccccc2)c(NCCN2CCCCC2)c1	6.55			
NCCCNCCCCNCCCNC(=O)CCc1ccc(O)c(O)c1	4.44			
CN1CCN(CCCNc2cc(Cl)ccc2Sc2ccccc2)CC1	3.3			
NCCCNCCCNC1=C(c2c[nH]c3ccccc23)C(=O)NC1=O	0.91			
N#Cc1ccc(C2NCCc3c2[nH]c2ccccc32)cc1 (stereo not drawn)		0%	0%	0%
Clc1ccc(Sc2ccccc2)c(NCCCN2CCCC2)c1	3.78			
Clc1ccc(C(c2ccccc2)N2CCNCC2)cc1 (stereo not drawn)		30%	0%	40%
CCC(C)(C)c1ccc(OCCCCN)c(C(C)(C)CC)c1		0%	0%	0%
Cc1ccc(Sc2ccc(F)cc2)c(NCCCN2CCN(C)CC2)c1	5.35			

Structure (SMILES)	Natural log of inhibition constant (Ki in uM) [1]	inhibition [2]	inhibition [3]	inhibition [4]
NCCc1ccc(Oc2ccccc2)cc1		0%	0%	0%
CN1CCN(CCNc2cc(Cl)ccc2Sc2ccccc2)CC1	3.68			
CN1CCN(CCCNc2cc(Cl)ccc2Sc2cc(Cl)ccc2Cl)CC1	3.4			
CN1CCN(CCCNc2cc(Cl)ccc2Sc2ccc(F)cc2)CC1	4.74			
CN(C)CCNc1cc(Cl)ccc1Sc1ccccc1	4.38			
CN(C)CCCC(CN)(c1ccccc1)c1ccccc1		9%	0%	36%
NCCNCCCNc1cc(Cl)ccc1Sc1ccccc1	3			
CCN(CC)CCNc1cc(Cl)ccc1Sc1ccccc1	6.21			
Cc1ccc(Sc2ccc(Cl)cc2NCCCN2CCN(C)CC2)cc1	3.33			
Cc1cc(-c2ccccc2)nnc1NCCN1CCOCC1		16%	18%	12%
COc1ccc(CCC(=O)NCCCNCCCCN)cc1	5.82			
Fc1ccc(C(CCCN2CCNCC2)c2ccc(F)cc2)cc1		9%	0%	18%
NCCCCNCCCNC(=O)CCc1ccc(O)c(O)c1	4.68			
CN(C)c1ccc(C(c2ccc(N(C)C)cc2)c2ccc(N(C)C)cc2)cc1	1.6			
Clc1ccc(Sc2ccc(Cl)cc2NCCCN2CCCC2)cc1	4.06			
Cc1ccc(Sc2ccc(C)cc2NCCCN2CCN(C)CC2)cc1	4.38			
CN1CCN(CCNc2cc(Cl)ccc2Sc2ccc(Cl)cc2)CC1	3.85			
c1ccc(Sc2ccccc2NCCCN2CCCC2)cc1	4.73			
NCCN(CCN)CCCNc1cc(Cl)ccc1Sc1ccccc1	1.5			
COc1ccc(/C=C/C(=O)NCCCCN2CCCN(C(=O)/C=C/c3ccc(OC)cc3)C2)cc1	5.01			
O=C(CCc1ccc(O)c(O)c1)NCCCCNCCCNC(=O)CCc1ccc(O)c(O)c1	2.01			
NCCC1CCN(Cc2ccccc2)CC1		0%	0%	0%
CN1CCN(CCCCNc2ccccc2Sc2cccc(NCCCCCNc3cccc(Sc4ccccc4NCCCCN4CCN(C)CC4)c3)c2)CC1	1			
Clc1ccc(Sc2ccccc2)c(NCCN2CCCC2)c1	4.34			
Cc1ccc(Sc2ccccc2NCCCN2CCN(C)CC2)cc1	4.17			
COc1cc(CC2NCCc3c2[nH]c2ccccc32)ccc1O (stereo not drawn)		13%	0%	27%
